# Test results published in paper PMC5087271 (Nature methods, 2015).
# Numbering of substitutions follows the chain as printed. Entries after “also recorded” stand apart in the source; their conditions may differ. Ends that are not written are not given here.
# T1: human PAR1 (Homo sapiens, UniProt P25116)
# T1 sequence (P25116 36-397): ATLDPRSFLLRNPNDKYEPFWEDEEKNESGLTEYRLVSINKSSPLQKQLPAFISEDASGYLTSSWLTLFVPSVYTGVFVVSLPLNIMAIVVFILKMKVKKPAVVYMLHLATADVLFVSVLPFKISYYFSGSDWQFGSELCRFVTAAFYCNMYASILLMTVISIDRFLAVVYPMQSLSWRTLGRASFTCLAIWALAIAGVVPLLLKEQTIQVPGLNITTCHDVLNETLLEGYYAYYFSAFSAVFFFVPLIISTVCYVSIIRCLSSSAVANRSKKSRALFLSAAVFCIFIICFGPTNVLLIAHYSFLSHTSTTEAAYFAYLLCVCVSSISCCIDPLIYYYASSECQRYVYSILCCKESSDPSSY
# T2: SFLLRN tethered ligand peptide (TRAP) (Homo sapiens, vorapaxar-bound PAR1)
# T2 chain: SFLLRN
# T3: SFLLRN tethered ligand peptide (TRAP) (Homo sapiens)
# T3 chain: SFLLRN
# T4: SFLLAN peptide (Homo sapiens)
# T4 chain: SFLLAN
# T5: SALLRN peptide (Homo sapiens)
# T5 chain: SALLRN
# B1: PAR1 36-397 (protein)
# chain: T1 sequence (P25116 36-397)
# B2: PAR1 36-397 (protein)
# chain: T1 sequence (P25116 36-397) with R11A
# B3: PAR1 36-397 (protein)
# chain: T1 sequence (P25116 36-397) with F8A
# Key:
# [1] = target: T1, human PAR1; type: binding; conditions: PEG spacer carrying PAR1 N terminus with the SFLLRN ligand replaced
# [2] = tested on: PAR1; experiment: cell-based assays of antagonist dissociation from PAR1
# [3] = tested on: platelets; conditions: at 200 μM peptide; cited from earlier work
# [4] = tested on: PAR1 complexed with the antagonist vorapaxar; type: binding, human; conditions: vorapaxar-blocked versus free PAR1
# In short: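 Human PAR1 (residues Ala36–Tyr397) expressed in Sf9 cells via baculovirus and purified with 100 nM vorapaxar during lysis and solubilisation, then 1 μM through Ni-NTA, M1 and SEC. Reconstituted at 10 μM into DOPC/CHS liposomes, diluted 300-fold, adsorbed on mica. Cys-peptide ligand coupled to PEG-tipped cantilevers. Probed at 0.25 kHz, 30–50 nm amplitude, ~150 pN, ~27 °C. Free-energy landscape fitted from DFS plots.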
# [5] = target: T2, SFLLRN tethered ligand peptide (TRAP); experiment: FD-based AFM
# [6] = target: T3, SFLLRN tethered ligand peptide (TRAP); experiment: FD-based AFM
# [7] = target: T4, SFLLAN peptide; experiment: FD-based AFM
# [8] = target: T5, SALLRN peptide; experiment: FD-based AFM
molecule,measurement,setting,value
FLLNSR,specific interaction of the functionalized tip with PAR1 (control),[1],did not interact specifically
CCOC(=O)NC1CCC2C(C1)CC1C(=O)OC(C)C1C2CCc1ccc(-c2cccc(F)c2)cn1 (centres unmarked) [vorapaxar derivative],dissociation rate compared with that of vorapaxar,[2],much faster dissociation rate
H-SALLRN [SALLRN],response in platelet aggregation assays,[3],no response
H-SFLLAN [SFLLAN],change of binding strength / affinity to PAR1 in the presence of vorapaxar,[4],remained nearly unchanged; also recorded: no change in binding affinity
B1,Kd,[5],~40 µM
same,Kd,[6],~0.35 µM
B2,Kd,[7],~30 µM
B3,Kd,[8],~3500 µM
